Measurements from ChEMBL document CHEMBL3244241, “Synthesis of cephalotaxine esters and correlation of their structures with antitumor activity” (J Med Chem, 1977).
The source made the active and inactive calls. The rule behind the calls is not given here.

How the values were obtained:
P388 [1] = test: Antitumor activity against mouse P388 cells allografted in ip dosed DBA/2 mouse administered for 9 days; assay type: functional, organism-based
Procedure, shortened: (§1)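 P388 lymphocytic leukemia in DBA/2 mice; one intraperitoneal injection per day for 9 days. […] Injection vehicles were water + alcohol, saline + Tween 80, or aqueous 0.5% citric acid. Some tests were duplicated, and 30-day cures were recorded.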

Mus musculus [2] = test: Toxicity in DBA/2 mouse allografted with mouse P388 cells at 480 mg/kg/day, ip for 9 days; assay type: organism-based; set-up: route intraperitoneal; settings: in vivo, 216 h
Procedure, shortened: (§2)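 DBA/2 mice bearing P388 lymphocytic leukemia received one intraperitoneal injection per day for 9 days, given in the vehicle named for each test (water/alcohol-based, saline or saline + Tween 80). Toxicity was noted during dosing alongside survival scoring (T/C, treated versus control mean survival time).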

P388 [3] = test: Antitumor activity against mouse P388 cells allografted in DBA/2 mouse assessed as host survival at 20 mg/kg/day, ip for 9 days compound administered through water+alcohol vehicle relative to control; assay type: functional; settings: route intraperitoneal
Procedure, shortened: (§3)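 P388 lymphocytic leukemia in DBA/2 mice. Dosing was one intraperitoneal injection per day for 9 days in the vehicle stated. […] Duplicate tests were run for some doses.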

P388 [4] = test: Antitumor activity against mouse P388 cells allografted in DBA/2 mouse assessed as host survival at 40 mg/kg/day, ip for 9 days compound administered through water+alcohol vehicle relative to control; assay type: functional; settings: route intraperitoneal; procedure, shortened: as §3
Mus musculus [5] = test: Toxicity in DBA/2 mouse allografted with mouse P388 cells assessed as change in body weight at 20 mg/kg/day, ip for 9 days compound administered through water+alcohol vehicle; assay type: organism-based; set-up: route intraperitoneal; settings: in vivo, 216 h; procedure, shortened: as §2
P388 [6] = test: Antitumor activity against mouse P388 cells allografted in DBA/2 mouse assessed as host survival at 80 mg/kg/day, ip for 9 days compound administered through water+alcohol vehicle relative to control; assay type: functional; settings: route intraperitoneal; procedure, shortened: as §3
Mus musculus [7] = test: Toxicity in DBA/2 mouse allografted with mouse P388 cells assessed as change in body weight at 80 mg/kg/day, ip for 9 days compound administered through water+alcohol vehicle; assay type: organism-based; set-up: route intraperitoneal; settings: in vivo, 216 h; procedure, shortened: as §2
Mus musculus [8] = test: Toxicity in DBA/2 mouse allografted with mouse P388 cells assessed as change in body weight at 40 mg/kg/day, ip for 9 days compound administered through water+alcohol vehicle; assay type: organism-based; set-up: route intraperitoneal; settings: in vivo, 216 h; procedure, shortened: as §2
P388 [9] = test: Antitumor activity against mouse P388 cells allografted in DBA/2 mouse assessed as host survival at 13 mg/kg/day, ip for 9 days compound administered through water+alcohol vehicle relative to control; assay type: functional; settings: route intraperitoneal; procedure, shortened: as §3
P388 [10] = test: Antitumor activity against mouse P388 cells allografted in DBA/2 mouse assessed as host survival at 20 mg/kg/day, ip for 9 days compound administered through 0.5% citric acid vehicle; assay type: functional, organism-based; procedure, shortened: as §1
P388 [11] = test: Antitumor activity against mouse P388 cells allografted in DBA/2 mouse assessed as host survival at 20 mg/kg/day, ip for 9 days compound administered through saline+Tween 80 vehicle relative to control; assay type: functional; settings: route intraperitoneal; procedure, shortened: as §3
Mus musculus [12] = test: Toxicity in DBA/2 mouse allografted with mouse P388 cells assessed as change in body weight at 13 mg/kg/day, ip for 9 days compound administered through water+alcohol vehicle; assay type: organism-based; set-up: route intraperitoneal; settings: in vivo, 216 h; procedure, shortened: as §2
Mus musculus [13] = test: Toxicity in DBA/2 mouse allografted with mouse P388 cells assessed as change in body weight at 20 mg/kg/day, ip for 9 days compound administered through saline+Tween 80 vehicle; assay type: organism-based; set-up: route intraperitoneal; settings: in vivo, 216 h; procedure, shortened: as §2
Mus musculus [14] = test: Toxicity in DBA/2 mouse allografted with mouse P388 cells assessed as change in body weight at 2 mg/kg/day, ip for 9 days compound administered through saline vehicle; assay type: organism-based; set-up: route intraperitoneal; settings: in vivo, 216 h
P388 [15] = test: Antitumor activity against mouse P388 cells allografted in DBA/2 mouse assessed as host survival at 4 mg/kg/day, ip for 9 days compound administered through saline vehicle relative to control; assay type: functional; settings: route intraperitoneal; procedure, shortened: as §3
P388 [16] = test: Antitumor activity against mouse P388 cells allografted in DBA/2 mouse assessed as host survival at 2 mg/kg/day, ip for 9 days compound administered through saline vehicle relative to control; assay type: functional; settings: route intraperitoneal; procedure, shortened: as §3
Mus musculus [17] = test: Toxicity in DBA/2 mouse allografted with mouse P388 cells assessed as change in body weight at 5.9 mg/kg/day, ip for 9 days compound administered through water+alcohol vehicle; assay type: organism-based; set-up: route intraperitoneal; settings: in vivo, 216 h
P388 [18] = test: Antitumor activity against mouse P388 cells allografted in DBA/2 mouse assessed as host survival at 5.9 mg/kg/day, ip for 9 days compound administered through water+alcohol vehicle relative to control; assay type: functional; settings: route intraperitoneal; procedure, shortened: as §3
Mus musculus [19] = test: Toxicity in DBA/2 mouse allografted with mouse P388 cells assessed as change in body weight at 4 mg/kg/day, ip for 9 days compound administered through saline vehicle; assay type: organism-based; set-up: route intraperitoneal; settings: in vivo, 216 h
P388 [20] = test: Antitumor activity against mouse P388 cells allografted in DBA/2 mouse assessed as host survival at 160 mg/kg/day, ip for 9 days compound administered through water+alcohol vehicle relative to control; assay type: functional; settings: route intraperitoneal; procedure, shortened: as §3
P388 [21] = test: Antitumor activity against mouse P388 cells allografted in DBA/2 mouse assessed as host survival at 365 mg/kg/day, ip for 9 days compound administered through water+alcohol vehicle relative to control; assay type: functional; settings: route intraperitoneal; procedure, shortened: as §3
Mus musculus [22] = test: Toxicity in DBA/2 mouse allografted with mouse P388 cells assessed as change in body weight at 160 mg/kg/day, ip for 9 days compound administered through water+alcohol vehicle; assay type: organism-based; set-up: route intraperitoneal; settings: in vivo, 216 h; procedure, shortened: as §2
Mus musculus [23] = test: Toxicity in DBA/2 mouse allografted with mouse P388 cells assessed as change in body weight at 240 mg/kg/day, ip for 9 days compound administered through water+alcohol vehicle; assay type: organism-based; set-up: route intraperitoneal; settings: in vivo, 216 h; procedure, shortened: as §2
P388 [24] = test: Antitumor activity against mouse P388 cells allografted in DBA/2 mouse assessed as host survival at 240 mg/kg/day, ip for 9 days compound administered through water+alcohol vehicle relative to control; assay type: functional; settings: route intraperitoneal; procedure, shortened: as §3
Mus musculus [25] = test: Toxicity in DBA/2 mouse allografted with mouse P388 cells assessed as change in body weight at 365 mg/kg/day, ip for 9 days compound administered through water+alcohol vehicle; assay type: organism-based; set-up: route intraperitoneal; settings: in vivo, 216 h; procedure, shortened: as §2
Mus musculus [26] = test: Toxicity in DBA/2 mouse allografted with mouse P388 cells at 400 mg/kg/day, ip for 9 days; assay type: organism-based; set-up: route intraperitoneal; settings: in vivo, 216 h; procedure, shortened: as §2
P388 [27] = test: Antitumor activity against mouse P388 cells allografted in DBA/2 mouse at 480 mg/kg/day, ip for 9 days; assay type: functional, organism-based; procedure, shortened: as §1

Question: Which Activity (P388 [1]) does the source give for COC1=C[C@]23CCCN2CCc2cc4c(cc2[C@@H]3[C@@H]1OC(=O)OCc1ccccc1)OCO4 here?
Answer: inactive

Question: For C=C(CC(=O)OC)C(=O)O[C@@H]1C(OC)=C[C@]23CCCN2CCc2cc4c(cc2[C@H]13)OCO4 (single isomer, unassigned) [listing 1 of 2 here], which Activity (Mus musculus [2]) is on record?
Answer: Toxic

Question: C/C=C/C=C/C(=O)O[C@@H]1C(OC)=C[C@]23CCCN2CCc2cc4c(cc2[C@H]13)OCO4 was tested. Which T/C (P388 [3]) did it give?
Answer: 130%

Question: What about the T/C (P388 [4]) of the same compound?
Answer: 125%

Question: And the Activity (Mus musculus [5])?
Answer: 0.9 g

Question: And the T/C (P388 [6])?
Answer: 150%

Question: And the Activity (Mus musculus [7])?
Answer: 0.9 g

Question: And the Activity (Mus musculus [8])?
Answer: -1.8 g

Question: For CCOC(=O)C(=O)O[C@@H]1C(OC)=C[C@]23CCCN2CCc2cc4c(cc2[C@H]13)OCO4, which T/C (P388 [3]) is on record?
Answer: 135%

Question: What about the T/C (P388 [9]) of the same compound?
Answer: 154%

Question: And the Activity (P388 [10])?
Answer: inactive

Question: What about the T/C (P388 [11]) of the same compound?
Answer: 129%

Question: What about the Activity (Mus musculus [5]) of the same compound?
Answer: -0.2 g

Question: What about the Activity (Mus musculus [12]) of the same compound?
Answer: -0.8 g

Question: And the Activity (Mus musculus [13])?
Answer: -0.1 g

Question: With COC(=O)C[C@](O)(CCC(C)C)C(=O)O[C@@H]1C(OC)=C[C@]23CCCN2CCc2cc4c(cc2[C@H]13)OCO4 [DEOXYHARRINGTONINE] as the compound, how does the Activity (Mus musculus [14]) read?
Answer: 0.8 g

Question: What about the T/C (P388 [15]) of the same compound?
Answer: 174%

Question: What about the T/C (P388 [16]) of the same compound?
Answer: 126%

Question: What about the Activity (Mus musculus [17]) of the same compound?
Answer: -0.9 g

Question: What about the T/C (P388 [18]) of the same compound?
Answer: 184%

Question: And the Activity (Mus musculus [19])?
Answer: 0 g

Question: Which Activity (P388 [1]) does the source give for CCOC(=O)O[C@@H]1C(OC)=C[C@]23CCCN2CCc2cc4c(cc2[C@H]13)OCO4 here?
Answer: inactive

Question: Which results are given for C=C(CC(=O)OC)C(=O)O[C@@H]1C(OC)=C[C@]23CCCN2CCc2cc4c(cc2[C@H]13)OCO4?
Answer: T/C (P388 [20]): 167%; T/C (P388 [21]): 198%; Activity (Mus musculus [22]): -1.1 g; T/C (P388 [4]): 135%; T/C (P388 [6]): 173%; Activity (Mus musculus [7]): -0.1 g; Activity (Mus musculus [23]): -1.4 g; T/C (P388 [24]): 169%; Activity (Mus musculus [25]): -3 g; Activity (Mus musculus [8]): -1.3 g; Activity (Mus musculus [26]): Toxic

Question: With COC(=O)/C=C/C=C/C(=O)O[C@@H]1C(OC)=C[C@]23CCCN2CCc2cc4c(cc2[C@H]13)OCO4 as the compound, how does the Activity (P388 [1]) read?
Answer: inactive

Question: How did the Activity (P388 [27]) turn out when C=C(CC(=O)OC)C(=O)O[C@@H]1C(OC)=C[C@]23CCCN2CCc2cc4c(cc2[C@H]13)OCO4 (single isomer, unassigned) [listing 2 of 2 here] was run?
Answer: inactive
